Experimental data published in PMC2199177 (The Journal of Experimental Medicine, 1997).

Tests used:
[1] = system: S17 CTL; experiment: Interferon γ assay; type: cell-based
How it was run: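 CTL were incubated with peptide-sensitized P815 targets as in the cytotoxicity assay, with peptide derivatives at 10−6–10−11 M, some runs with SF1-1.1.1 Fab′ (anti-Kd α3) to block CD8 participation. After 24 h, supernatant IFN-γ was measured by ELISA and values were normalized to the wt ligand. Triplicates, at least two experiments.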

[2] = system: T1 CTL; experiment: 51Cr-release assay; type: cell-based; details: without Fab'
How it was run: (§1)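 51Cr-labeled P815 targets (2 × 10^3/well) in DMEM with FCS (5%) and Hepes (10 mM) plus 10-fold peptide dilutions, 10−6–10−13 M. Cloned CTL (6 × 10^3/well) added, 4 h at 37°C, then supernatant 51Cr counted. Specific lysis was derived from spontaneous and total release. Relative activity is the wt half-maximal-lysis concentration divided by the variant's, normalized by relative Kd competitor activity. Triplicates, at least two experiments.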

[3] = system: S14 CTL; details: ref [4]; cited from earlier work
[4] = system: S14 CTL; experiment: 51Cr-release assay; type: cell-based; details: without Fab'
How it was run: as §1

[5] = system: S17 CTL; experiment: 51Cr-release assay; type: cell-based; details: without Fab'
How it was run: as §1

Substance	effect of blocking of CD8 (SF1-1.1.1 Fab') on IFN-γ production [1]	functional phenotype (antigen recognition versus TCR-ligand binding) [5]	further results
IASA-YIPSAEK(ABA)I [WT]	substantially increased	–	–
IASA-YIASAEK(ABA)I [P255A]	–	–	functional phenotype (antigen recognition versus TCR-ligand binding) [2]: strong agonists
IASA-YILSAEK(ABA)I [P255L]	–	–	functional phenotype [3]: antagonist
IASA-YIPSAAK(ABA)I [E258A]	–	–	functional phenotype (antigen recognition versus TCR-ligand binding) [4]: weak agonists
IASA-YISSAEK(ABA)I [P255S]	substantially increased	weak agonists	–
IASA-YIPAAEK(ABA)I [S256A]	–	strong agonists	–
